Measurements from ChEMBL document CHEMBL3804796, “Discovery of Novel 3,3-Disubstituted Piperidines as Orally Bioavailable, Potent, and Efficacious HDM2-p53 Inhibitors” (ACS Med Chem Lett, 2016).
In brackets after ≈: the same amount, converted by molar mass.

Columns and labels:
[1] = target: T1, Tumour suppressor p53/oncoprotein Mdm2 (Homo sapiens, UniProt Q00987); experiment: Inhibition of human recombinant His-tagged MDM2 (1 to 118 residues) interaction with FAM-tagged p53-based peptide (unknown origin) incubated for 15 mins by fluorescence polarization assay; type: protein assay
A549 = experiment: Antitumor activity against human A549 cells xenografted in nude mouse assessed as tumor growth inhibition at 20 mg/kg, ip once weekly for 30 days relative to control; type: functional; settings: 720 h, read-out: TGI
Outline: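 Mice bearing A549 NSCLC xenografts. The test agent was given orally, either daily or intermittently (daily for 3 days, then 4 days off). Paclitaxel was given at 20 mg/kg ip weekly, alone or in combination. Read-out was tumor growth inhibition.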

A2780 = experiment: Antitumor activity against human A2780 cells xenografted in nude mouse harboring wild type p53 assessed as tumor growth inhibition at 40 mg/kg, ip once weekly for 15 days relative to control; settings: 360 h, read-out: TGI
[2] = Antiproliferative activity against human SJSA1 cells expressing wild type p53 after 72 hrs by CellTitre-Glo assay; settings: SJSA-1, 72 h
[3] = Permeability from apical to basolateral side in human Caco2 cells; type: ADME, cell-based; settings: Caco-2, read-out: permeability
Mus musculus = experiment: Dose normalized AUC (0 to 24 hrs) in mouse at 1 mg/kg, po administered as single dose; type: ADME, organism-based; settings: in vivo
Outline: (§1)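 Single oral dose of 1 mg/kg. Vehicle was 20% HPBCD for mouse and 0.4% HPMC for dog and monkey. Plasma AUC over 0–24 h, dose-normalized, reported in μM·h.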

[4] = Antiproliferative activity against human HCT116 cells expressing wild type p53 after 72 hrs by CellTitre-Glo assay; type: functional, cell-based; settings: HCT-116, 72 h
Outline: (§2)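 Cancer cell lines of known p53 coding-region status (checked by direct sequencing) were exposed to the compound for 72 h. Viability was read with CellTiter-Glo, and the IC50 was taken from these readings.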

SK-UT-1 = experiment: Antiproliferative activity against human SK-UT-1 cells harboring mutant p53 after 72 hrs by CellTitre-Glo assay; type: functional, cell-based; settings: SK-UT-1, 72 h; outline: as §2
[5] = Antiproliferative activity against p53 null human H1299 cells after 72 hrs by CellTitre-Glo assay; type: functional, cell-based; settings: NCI-H1299, 72 h; outline: as §2
[6] = target: T1, Tumour suppressor p53/oncoprotein Mdm2; experiment: Inhibition of MDM2/p53 interaction in human HCT116 cells assessed as activation of p53 transcription by luciferase reporter gene assay; type: cell-based, HCT-116
Outline: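 p53 transcriptional activation measured in HCT116 cells with a p53 response element–driven luciferase reporter (P53RE-Luc).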

SJSA-1 = experiment: Induction of apoptosis in human SJSA1 cells assessed as caspase 3/7 activation; type: functional, cell-based
[7] = Solubility of compound in pH 7.4 phosphate buffer; type: physicochemical
[8] = Intrinsic clearance in human liver microsomes; type: ADME; settings: read-out: CLH
Canis familiaris = experiment: Dose normalized AUC (0 to 24 hrs) in dog at 1 mg/kg, po administered as single dose; type: ADME, organism-based, Canis lupus familiaris; settings: in vivo; outline: as §1
Rhesus monkey = experiment: Dose normalized AUC (0 to 24 hrs) in monkey at 1 mg/kg, po administered as single dose; type: ADME, organism-based, Macaca mulatta; settings: in vivo; outline: as §1
[9] = AUC in mouse at 20 mg/kg, po or 2 mg/kg, iv; type: ADME, organism-based; settings: in vivo
[10] = Oral bioavailability in mouse at 20 mg/kg; type: ADME, organism-based; settings: in vivo

T1 sequence (P04637 whole entry, the tested form may be a part): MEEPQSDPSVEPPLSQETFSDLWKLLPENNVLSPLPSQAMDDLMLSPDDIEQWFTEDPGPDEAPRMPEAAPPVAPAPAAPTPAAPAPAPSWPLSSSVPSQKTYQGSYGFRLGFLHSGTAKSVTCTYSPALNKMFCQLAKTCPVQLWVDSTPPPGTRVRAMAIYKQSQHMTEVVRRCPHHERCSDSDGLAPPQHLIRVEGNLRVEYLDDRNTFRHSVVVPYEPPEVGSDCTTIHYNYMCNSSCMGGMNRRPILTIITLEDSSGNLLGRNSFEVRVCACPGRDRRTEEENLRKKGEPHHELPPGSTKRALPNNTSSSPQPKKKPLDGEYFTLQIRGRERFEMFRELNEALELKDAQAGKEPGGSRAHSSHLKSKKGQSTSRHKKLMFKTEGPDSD
T1 sequence (Q00987 whole entry, the tested form may be a part): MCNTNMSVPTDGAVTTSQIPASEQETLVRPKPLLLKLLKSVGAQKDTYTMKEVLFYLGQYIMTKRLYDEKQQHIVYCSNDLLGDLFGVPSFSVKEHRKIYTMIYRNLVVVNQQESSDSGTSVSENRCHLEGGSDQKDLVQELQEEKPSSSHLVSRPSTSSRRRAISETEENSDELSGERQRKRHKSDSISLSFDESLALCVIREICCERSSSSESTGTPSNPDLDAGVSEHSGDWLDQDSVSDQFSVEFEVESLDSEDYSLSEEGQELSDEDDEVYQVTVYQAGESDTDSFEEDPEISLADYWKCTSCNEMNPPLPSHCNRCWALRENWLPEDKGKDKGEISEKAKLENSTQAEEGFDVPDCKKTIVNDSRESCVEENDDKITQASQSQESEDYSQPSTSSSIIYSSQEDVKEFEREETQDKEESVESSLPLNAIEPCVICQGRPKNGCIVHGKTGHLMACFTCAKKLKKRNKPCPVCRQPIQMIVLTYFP

SMILES | IC50 [1] [nM] | IC50 [2] [nM] | also measured
CCC[C@@H]1N(C(=O)c2cnccc2C(F)(F)F)CCC[C@]1(Oc1nc(C(F)(F)F)cs1)C(=O)N1CCN(c2ccccc2OCCO)CC1 (racemic) | 1100 | – | –
CCC[C@H]1N(C(=O)c2cnccc2C(F)(F)F)CCC[C@@]1(Oc1cccs1)C(=O)N1CCN(c2ccccc2OCCO)CC1 (racemic) | 2900 | – | –
CC(=O)O[C@H]1C(=O)[C@@]2(C)[C@H]([C@H](OC(=O)c3ccccc3)[C@]3(O)C[C@H](OC(=O)[C@H](O)[C@@H](NC(=O)c4ccccc4)c4ccccc4)C(C)=C1C3(C)C)[C@]1(OC(C)=O)CO[C@@H]1C[C@@H]2O [PACLITAXEL] | – | – | inhibition in vivo at 20 mg/kg (A549): 54%
CCC[C@H]1N(C(=O)c2cnccc2C(F)(F)F)CCC[C@@]1(Oc1csc(C(F)(F)F)c1Cl)C(=O)N1CCN(c2ccccc2OCCO)CC1 | 130 | – | –
CC(=O)O[C@@]12CO[C@@H]1C[C@H](O)[C@@]1(C)C(=O)[C@H](O)C3=C(C)[C@@H](OC(=O)[C@H](O)[C@@H](NC(=O)OC(C)(C)C)c4ccccc4)C[C@@](O)([C@@H](OC(=O)c4ccccc4)[C@H]21)C3(C)C [DOCETAXEL ANHYDROUS] | – | – | inhibition in vivo at 40 mg/kg (A2780): 53%
CCC[C@H]1N(C(=O)c2cnccc2C(F)(F)F)CCC[C@@]1(Oc1csc(C(F)(F)F)c1)C(=O)N1CCN(c2ccccc2OCC(=O)O)CC1 | 2 | 1100 | Papp A→B [3]: 0.7 ×10⁻⁶ cm/s; AUC/dose (Mus musculus): 0.02 µM·h
CCC[C@H]1N(C(=O)c2cnccc2C(F)(F)F)CCC[C@@]1(Oc1csc(C(F)(F)F)c1C)C(=O)N1CCN(c2ccccc2OCCO)CC1 | 58 | – | –
CCC[C@H]1N(C(=O)c2cnccc2C(F)(F)F)CCC[C@@]1(Oc1cc(C(F)(F)F)sc1C)C(=O)N1CCN(c2ccccc2OCCO)CC1 | 470 | – | –
COc1ccccc1N1CCN(C(=O)C2(Oc3ccc(C(F)(F)F)cc3)CCCN(C(=O)c3cnccc3C(F)(F)F)C2)CC1 (stereo not given) | – | 5500 | –
CCC[C@H]1N(C(=O)c2cnccc2C(F)(F)F)CCC[C@@]1(Oc1csc(C(F)(F)F)c1)C(=O)N1CCN(c2ccccc2OC(C)(C)C(=O)O)CC1 | 11 | 80 | –
CCC[C@@H]1N(C(=O)c2cnccc2C(F)(F)F)CCC[C@]1(Oc1csc(C(F)(F)F)c1)C(=O)N1CCN(c2ccccc2OCCC(C)(C)C(=O)O)CC1 (single isomer, unassigned) | 10 | 280 | –
CCC[C@@H]1N(C(=O)c2cnccc2C(F)(F)F)CCC[C@]1(Oc1cc(C(F)(F)F)cs1)C(=O)N1CCN(c2ccccc2OCCO)CC1 (racemic) | 170 | – | –
COCCOc1ccccc1N1CCN(C(=O)[C@]2(Oc3ccc(C(F)(F)F)cc3)CCCN(C(=O)c3cnccc3C(F)(F)F)[C@@H]2CCO)CC1 | – | 530 | –
CCC[C@H]1N(C(=O)c2cnccc2C(F)(F)F)CCC[C@@]1(Oc1csc(C(F)(F)F)c1)C(=O)N1CCN(c2ccccc2OCCCCC(=O)O)CC1 | 7 | 170 | –
CCC[C@H]1N(C(=O)c2cnccc2C(F)(F)F)CCC[C@@]1(Oc1csc(C(F)(F)F)c1)C(=O)N1CCN(c2ccccc2OC(C)(C)CO)CC1 | 25 | 1100 | –
CCC[C@@H]1N(C(=O)c2cnccc2C(F)(F)F)CCC[C@]1(Oc1cc(C(F)(F)F)n(C)n1)C(=O)N1CCN(c2ccccc2OCCO)CC1 (racemic) | 6300 | – | –
CCC[C@@H]1N(C(=O)c2cnccc2C(F)(F)F)CCC[C@]1(Oc1csc(C(F)(F)F)c1)C(=O)N1CCN(c2ccccc2OCC2(CC(=O)O)CC2)CC1 (single isomer, unassigned) | 33 | – | –
CCC[C@@H]1N(C(=O)c2cnccc2C(F)(F)F)CCC[C@]1(Oc1csc(C(F)(F)F)c1)C(=O)N1CCN(c2ccccc2OCCO)CC1 (single isomer, unassigned) | 15 | 180 | IC50 [4]: 390 nM; IC50 (SK-UT-1): > 17000 nM; IC50 [5]: > 17000 nM; EC50 [6]: 400 nM; IC50 (SJSA-1): 300 nM; solubility [7]: 10 µM (≈ 7.15 µg/mL); CLint scaled [8]: 14 mL/min/kg; AUC/dose (Mus musculus): 2 µM·h; AUC/dose (Canis familiaris): 0.2 µM·h; AUC/dose (Rhesus monkey): 0.3 µM·h
C=CC[C@H]1N(C(=O)c2cnccc2C(F)(F)F)CCC[C@@]1(Oc1cc(C2CC2)cs1)C(=O)N1CCN(c2ccccc2OCCCC(=O)O)CC1 | 3500 | – | –
CCC[C@@H]1N(C(=O)c2cnccc2C(F)(F)F)CCC[C@]1(Oc1csc(C(F)(F)F)c1)C(=O)N1CCN(c2ccccc2OCC(=O)NC)CC1 (single isomer, unassigned) | 4 | 110 | IC50 [4]: 470 nM; IC50 (SK-UT-1): > 10000 nM; IC50 [5]: > 17000 nM; EC50 [6]: 400 nM; IC50 (SJSA-1): 300 nM; Papp A→B [3]: 18.1 ×10⁻⁶ cm/s; solubility [7]: 12 µM (≈ 8.9 µg/mL); CLint scaled [8]: 13 mL/min/kg; AUC/dose (Mus musculus): 2 µM·h; AUC/dose (Canis familiaris): 0.2 µM·h; AUC/dose (Rhesus monkey): 0.3 µM·h
CCC[C@@H]1N(C(=O)c2cnccc2C(F)(F)F)CCC[C@]1(Oc1ccc(C(F)(F)F)cc1)C(=O)N1CCN(c2ccccc2OCCO)CC1 (single isomer, unassigned) | 40 | 460 | AUC [9]: 8.7 µM·h; bioavailability [10]: 92%; Papp A→B [3]: 9.9 ×10⁻⁶ cm/s; CLint scaled [8]: 23 mL/min/kg; AUC/dose (Mus musculus): 1.2 µM·h
CCC[C@@H]1N(C(=O)c2cnccc2C(F)(F)F)CCC[C@]1(Oc1csc(C(F)(F)C(F)(F)F)c1)C(=O)N1CCN(c2ccccc2OCCO)CC1 (single isomer, unassigned) | 25 | 1100 | –
CCC[C@H]1N(C(=O)c2cnccc2C(F)(F)F)CCC[C@@]1(Oc1cc(I)cs1)C(=O)N1CCN(c2ccccc2OCCO)CC1 (racemic) | 90 | – | –
COc1ccc(C2=N[C@@H](c3ccc(Cl)cc3)[C@@H](c3ccc(Cl)cc3)N2C(=O)N2CCNC(=O)C2)c(OC(C)C)c1 [NUTLIN-3] | – | 1900 | –
CCC[C@H]1N(C(=O)c2cnccc2C(F)(F)F)CCC[C@@]1(Oc1csc(C(F)(F)F)c1)C(=O)N1CCN(c2ccccc2OCC(C)(C)O)CC1 | 23 | 600 | –
CCC[C@H]1N(C(=O)c2cnccc2C(F)(F)F)CCC[C@@]1(Oc1csc(C(F)(F)F)c1)C(=O)N1CCN(c2ccccc2OCC(C)(C)C(=O)O)CC1 | 4 | 260 | –
